Test results: ChEMBL document CHEMBL4308827 (J Med Chem, 2018)
Calls of active or inactive are those of the source. The calls are words filed in the database; no cut-off is given here.

How the values were obtained:
[1] = target: T1, Metabotropic glutamate receptor 2 (Homo sapiens, UniProt Q14416); assay: Positive allosteric modulation of human mGlu2 receptor expressed in CHOK1 cell membranes assessed as increase in glutamate-induced [35S]GTPgammaS binding preincubated for 30 mins followed by [35S]GTPgammaS addition and measured after 90 mins by scintillation spectrometry method; assay type: functional
Target sequence in this assay (Q14416 whole entry): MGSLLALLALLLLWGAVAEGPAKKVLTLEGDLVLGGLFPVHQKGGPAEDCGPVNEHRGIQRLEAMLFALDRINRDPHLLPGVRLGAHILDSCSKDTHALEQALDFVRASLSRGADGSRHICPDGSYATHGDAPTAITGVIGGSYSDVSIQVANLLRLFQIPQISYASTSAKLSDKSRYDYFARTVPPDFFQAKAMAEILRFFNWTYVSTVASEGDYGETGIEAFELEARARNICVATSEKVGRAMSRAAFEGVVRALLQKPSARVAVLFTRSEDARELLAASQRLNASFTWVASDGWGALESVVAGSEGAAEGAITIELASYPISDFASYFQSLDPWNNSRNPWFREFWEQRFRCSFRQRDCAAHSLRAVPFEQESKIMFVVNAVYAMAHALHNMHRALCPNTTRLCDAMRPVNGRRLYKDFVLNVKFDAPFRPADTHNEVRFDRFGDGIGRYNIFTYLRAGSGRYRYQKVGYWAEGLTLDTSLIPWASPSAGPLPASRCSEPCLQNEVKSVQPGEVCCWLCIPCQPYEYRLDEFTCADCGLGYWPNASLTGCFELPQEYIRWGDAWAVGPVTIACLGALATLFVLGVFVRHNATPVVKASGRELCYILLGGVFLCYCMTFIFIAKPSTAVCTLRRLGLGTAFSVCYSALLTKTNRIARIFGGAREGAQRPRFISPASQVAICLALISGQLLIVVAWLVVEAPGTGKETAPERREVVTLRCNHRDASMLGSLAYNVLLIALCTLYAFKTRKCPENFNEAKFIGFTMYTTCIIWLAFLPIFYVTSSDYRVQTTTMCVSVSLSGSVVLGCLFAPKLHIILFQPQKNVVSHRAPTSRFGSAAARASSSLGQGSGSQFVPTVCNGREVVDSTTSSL

[2] = target: T1, Metabotropic glutamate receptor 2; assay: Displacement of [3H]JNJ-46281222 from human mGlu2 receptor expressed in CHOK1 cell membranes after 1 hr by microbeta scintillation counting method
Target sequence in this assay (Q14416 whole entry): as above

[3] = target: T1, Metabotropic glutamate receptor 2; assay: Displacement of [3H]JNJ-46281222 from human mGlu2 receptor expressed in CHOK1 cell membranes preincubated for 3 hrs followed by [3H]JNJ-46281222 addition and measured after 1 hr by microbeta scintillation counting method
Target sequence in this assay (Q14416 whole entry): as above

[4] = target: T1, Metabotropic glutamate receptor 2; assay: Ratio of Ki for human mGlu2 receptor expressed in CHOK1 cell membranes without preincubation to Ki for human mGlu2 receptor expressed in CHOK1 cell membranes preincubated for 3 hrs; assay type: cell-based
Summary of the method: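 CHO-K1 membranes stably expressing hmGlu2 (butyrate-induced, 15 µg) were pre-coupled to WGA SPA beads. […] Nonspecific binding was defined with 10 µM JNJ-40068782. Mean of ≥3 experiments in duplicate.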
Target sequence in this assay (Q14416 19-872 limits assumed): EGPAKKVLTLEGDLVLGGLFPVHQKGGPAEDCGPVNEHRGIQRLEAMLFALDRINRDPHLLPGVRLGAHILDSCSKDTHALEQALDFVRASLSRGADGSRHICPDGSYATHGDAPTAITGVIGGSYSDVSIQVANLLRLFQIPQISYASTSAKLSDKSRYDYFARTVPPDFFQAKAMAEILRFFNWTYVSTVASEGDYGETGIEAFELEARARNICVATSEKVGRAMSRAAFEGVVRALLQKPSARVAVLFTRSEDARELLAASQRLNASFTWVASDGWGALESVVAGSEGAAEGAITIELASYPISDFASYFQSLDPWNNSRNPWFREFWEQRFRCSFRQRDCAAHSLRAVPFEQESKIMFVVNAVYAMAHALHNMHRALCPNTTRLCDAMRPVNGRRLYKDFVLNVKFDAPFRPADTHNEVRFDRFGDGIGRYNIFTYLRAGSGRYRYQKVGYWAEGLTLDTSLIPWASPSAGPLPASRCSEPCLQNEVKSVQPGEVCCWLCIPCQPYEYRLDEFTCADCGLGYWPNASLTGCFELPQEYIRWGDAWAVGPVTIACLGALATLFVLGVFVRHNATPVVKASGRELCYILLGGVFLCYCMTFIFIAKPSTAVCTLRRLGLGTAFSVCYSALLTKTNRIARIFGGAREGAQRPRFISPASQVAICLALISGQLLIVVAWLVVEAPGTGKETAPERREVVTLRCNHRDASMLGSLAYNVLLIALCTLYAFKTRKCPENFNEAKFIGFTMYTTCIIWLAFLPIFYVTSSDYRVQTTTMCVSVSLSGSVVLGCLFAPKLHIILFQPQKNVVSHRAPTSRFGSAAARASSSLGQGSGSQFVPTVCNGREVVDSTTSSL

[5] = target: T1, Metabotropic glutamate receptor 2; assay: Displacement of [3H]JNJ-46281222 from human mGlu2 receptor expressed in CHOK1 cell membranes assessed as association rate constant after 1 hr in presence of glutamate by microbeta scintillation counting method
Target sequence in this assay (Q14416 19-872 limits assumed): as above

[6] = target: T1, Metabotropic glutamate receptor 2; assay: Displacement of [3H]JNJ-46281222 from human mGlu2 receptor expressed in CHOK1 cell membranes at IC50 after 1 hr in presence of glutamate by microbeta scintillation counting method
Target sequence in this assay (Q14416 19-872 limits assumed): as above

[7] = target: T1, Metabotropic glutamate receptor 2; assay: Irreversible displacement of [3H]JNJ-46281222 from human mGlu2 receptor expressed in CHOK1 cell membranes at 10 times IC50 preincubated for 1 hr in presence of glutamate followed by compound washout and [3H]JNJ-46281222 addition measured after 1 hr by microbeta scintillation counting method
Target sequence in this assay (Q14416 19-872 limits assumed): as above

[8] = target: T1, Metabotropic glutamate receptor 2; assay: Positive allosteric modulation of human mGlu2 receptor expressed in CHOK1 cell membranes assessed as increase in glutamate-induced [35S]GTPgammaS binding preincubated for 3 hrs followed by [35S]GTPgammaS addition and measured after 1 hr by scintillation spectrometry method; assay type: functional
Target sequence in this assay (Q14416 whole entry): as the sequence (Q14416 whole entry) above

[9] = target: T1, Metabotropic glutamate receptor 2; assay: Positive allosteric modulation of human mGlu2 receptor expressed in CHOK1 cell membranes assessed as increase in glutamate-induced [35S]GTPgammaS binding measured after 1 hr by scintillation spectrometry method; assay type: functional
Target sequence in this assay (Q14416 whole entry): as above

[10] = target: T1, Metabotropic glutamate receptor 2; assay: Ratio of EC50 for positive allosteric modulation of human mGlu2 receptor expressed in CHOK1 cell membranes assessed as increase in glutamate-induced [35S]GTPgammaS binding co-incubated with [35S]GTPgammaS to EC50 for positive allosteric modulation of human mGlu2 receptor expressed in CHOK1 cell …; assay type: functional
Target sequence in this assay (Q14416 19-872 limits assumed): as the sequence (Q14416 19-872 limits assumed) above

[11] = target: T1, Metabotropic glutamate receptor 2; assay: (§1) Irreversible positive allosteric modulation of human mGlu2 receptor expressed in CHOK1 cell membranes assessed as increase in glutamate-induced [35S]GTPgammaS binding at 10 times IC50 preincubated for 30 mins followed by compound washout and subsequent [35S]GTPgammaS addition and measured after 30 mins by scintillation spectrometry method; assay type: functional
Target sequence in this assay (Q14416 19-872 limits assumed): as above

[12] = target: T1, Metabotropic glutamate receptor 2; assay: as §1, with “Positive” for “Irreversible positive”, “IC50 test compound added before washing steps” for “IC50”, “by” for “by compound washout and subsequent”; assay type: functional
[13] = target: T1, Metabotropic glutamate receptor 2; assay: Displacement of [3H]JNJ-46281222 from human mGlu2 receptor transiently expressed in CHOK1 cell membranes after 1 hr by liquid scintillation counting method
Target sequence in this assay (Q14416 whole entry): as the sequence (Q14416 whole entry) above

[14] = Displacement of [3H]JNJ-46281222 from human mGlu2 T7917.29x30A mutant receptor transiently expressed in CHOK1 cell membranes after 1 hr by liquid scintillation counting method
[15] = species on record: Homo sapiens; assay: Displacement of [3H]JNJ-46281222 from human mGlu2 R6353.32x32A mutant receptor transiently expressed in CHOK1 cell membranes at 10 times IC50 after 1 hr by liquid scintillation counting method
[16] = system: Metabotropic glutamate receptor 2 (Homo sapiens), Q14416 [R720A]; assay: Displacement of [3H]JNJ-46281222 from human mGlu2 R720A mutant receptor transiently expressed in CHOK1 cell membranes at 10 times IC50 after 1 hr by liquid scintillation counting method
[17] = system: Metabotropic glutamate receptor 2 (Homo sapiens), Q14416 [Y787A]; assay: Displacement of [3H]JNJ-46281222 from human mGlu2 Y787A mutant receptor transiently expressed in CHOK1 cell membranes at 10 times IC50 after 1 hr by liquid scintillation counting method
[18] = species on record: Homo sapiens; assay: Displacement of [3H]JNJ-46281222 from human mGlu2 C7957.33x34A mutant receptor transiently expressed in CHOK1 cell membranes at 10 times IC50 after 1 hr by liquid scintillation counting method
[19] = species on record: Homo sapiens; assay: Displacement of [3H]JNJ-46281222 from human mGlu2 T7917.29x30A mutant receptor transiently expressed in CHOK1 cell membranes preincubated for 3 hrs followed by [3H]JNJ-46281222 addition and measured after 1 hr by liquid scintillation counting method
[20] = target: Metabotropic glutamate receptor 1 (Homo sapiens) (UniProt Q13255); assay: Agonist activity at human mGlu1 receptor expressed in HEK293 cells by calcium assay; assay type: functional, cell-based
[21] = target: Metabotropic glutamate receptor 1 (Homo sapiens) (UniProt Q13255); assay: Antagonist activity at human mGlu1 receptor expressed in HEK293 cells by calcium assay; assay type: functional, cell-based
[22] = target: Metabotropic glutamate receptor 1 (Homo sapiens) (UniProt Q13255); assay: Positive allosteric modulation of human mGlu1 receptor expressed in HEK293 cells by calcium assay; assay type: functional, cell-based
[23] = target: Metabotropic glutamate receptor 3 (Homo sapiens) (UniProt Q14832); assay: Agonist activity at human mGlu3 receptor expressed in HEK293 cells by calcium assay; assay type: functional, cell-based
Sequence of Metabotropic glutamate receptor 3 (Homo sapiens) (Q14832 23-879 limits assumed): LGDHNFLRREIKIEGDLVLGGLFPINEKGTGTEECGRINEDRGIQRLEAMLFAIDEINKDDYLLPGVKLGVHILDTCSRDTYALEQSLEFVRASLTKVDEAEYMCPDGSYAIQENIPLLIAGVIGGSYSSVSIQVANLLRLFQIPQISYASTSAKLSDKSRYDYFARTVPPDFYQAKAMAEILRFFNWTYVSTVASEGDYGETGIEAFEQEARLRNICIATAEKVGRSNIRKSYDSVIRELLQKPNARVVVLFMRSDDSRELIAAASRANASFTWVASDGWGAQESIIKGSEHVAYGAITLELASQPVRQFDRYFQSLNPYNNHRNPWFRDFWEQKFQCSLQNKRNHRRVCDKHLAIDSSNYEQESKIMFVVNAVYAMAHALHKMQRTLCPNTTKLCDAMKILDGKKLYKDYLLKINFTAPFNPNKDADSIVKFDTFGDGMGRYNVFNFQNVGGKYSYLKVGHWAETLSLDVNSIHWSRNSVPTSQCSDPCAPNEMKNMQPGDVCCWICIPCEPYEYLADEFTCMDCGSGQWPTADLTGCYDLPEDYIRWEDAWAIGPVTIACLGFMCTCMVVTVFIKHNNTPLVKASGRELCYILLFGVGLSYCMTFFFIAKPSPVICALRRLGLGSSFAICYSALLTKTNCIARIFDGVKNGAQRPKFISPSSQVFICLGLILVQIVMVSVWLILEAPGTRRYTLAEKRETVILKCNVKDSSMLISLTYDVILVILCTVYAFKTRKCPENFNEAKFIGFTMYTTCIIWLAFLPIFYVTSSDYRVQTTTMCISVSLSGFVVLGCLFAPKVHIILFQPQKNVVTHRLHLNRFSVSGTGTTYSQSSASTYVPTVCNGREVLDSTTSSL

[24] = target: Metabotropic glutamate receptor 3 (Homo sapiens) (UniProt Q14832); assay: Antagonist activity at human mGlu3 receptor expressed in HEK293 cells by calcium assay; assay type: functional, cell-based
[25] = target: Metabotropic glutamate receptor 3 (Homo sapiens) (UniProt Q14832); assay: Positive allosteric modulation of human mGlu3 receptor expressed in HEK293 cells by calcium assay; assay type: functional, cell-based
[26] = target: Metabotropic glutamate receptor 5 (Homo sapiens) (UniProt P41594); assay: Agonist activity at human mGlu5 receptor expressed in HEK293 cells by calcium assay; assay type: functional, cell-based
Sequence of Metabotropic glutamate receptor 5 (Homo sapiens) (P41594 21-1212 limits assumed): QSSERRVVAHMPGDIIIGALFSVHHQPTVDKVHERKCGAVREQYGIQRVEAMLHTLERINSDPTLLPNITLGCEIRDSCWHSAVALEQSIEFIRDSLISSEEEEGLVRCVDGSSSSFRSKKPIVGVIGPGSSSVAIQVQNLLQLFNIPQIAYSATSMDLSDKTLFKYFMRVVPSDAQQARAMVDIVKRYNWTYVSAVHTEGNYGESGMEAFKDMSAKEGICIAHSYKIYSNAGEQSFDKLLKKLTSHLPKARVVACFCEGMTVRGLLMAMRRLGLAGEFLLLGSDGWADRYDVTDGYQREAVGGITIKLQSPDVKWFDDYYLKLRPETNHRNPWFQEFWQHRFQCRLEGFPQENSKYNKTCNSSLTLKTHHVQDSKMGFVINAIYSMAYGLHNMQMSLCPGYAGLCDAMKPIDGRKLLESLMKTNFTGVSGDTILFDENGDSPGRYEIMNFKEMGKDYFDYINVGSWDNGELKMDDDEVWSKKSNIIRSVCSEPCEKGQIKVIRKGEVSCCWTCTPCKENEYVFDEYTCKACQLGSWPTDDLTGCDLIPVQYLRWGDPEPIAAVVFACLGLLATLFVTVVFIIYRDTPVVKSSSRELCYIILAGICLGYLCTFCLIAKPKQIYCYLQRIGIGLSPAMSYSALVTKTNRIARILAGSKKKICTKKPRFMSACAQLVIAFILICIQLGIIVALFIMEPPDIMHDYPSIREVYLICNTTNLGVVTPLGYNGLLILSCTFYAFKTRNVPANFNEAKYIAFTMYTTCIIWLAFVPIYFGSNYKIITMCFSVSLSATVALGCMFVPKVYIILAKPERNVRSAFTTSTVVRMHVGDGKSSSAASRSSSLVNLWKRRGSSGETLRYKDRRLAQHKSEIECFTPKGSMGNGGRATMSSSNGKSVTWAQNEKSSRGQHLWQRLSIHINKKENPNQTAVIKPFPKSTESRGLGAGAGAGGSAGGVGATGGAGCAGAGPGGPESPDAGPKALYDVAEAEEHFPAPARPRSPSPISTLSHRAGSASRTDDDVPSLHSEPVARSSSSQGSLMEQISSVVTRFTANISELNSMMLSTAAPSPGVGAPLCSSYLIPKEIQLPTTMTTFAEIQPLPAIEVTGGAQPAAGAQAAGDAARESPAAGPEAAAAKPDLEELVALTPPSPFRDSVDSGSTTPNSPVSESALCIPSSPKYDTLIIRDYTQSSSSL

[27] = target: Metabotropic glutamate receptor 5 (Homo sapiens) (UniProt P41594); assay: Antagonist activity at human mGlu5 receptor expressed in HEK293 cells by calcium assay; assay type: functional, cell-based
[28] = target: Metabotropic glutamate receptor 5 (Homo sapiens) (UniProt P41594); assay: Positive allosteric modulation of human mGlu5 receptor expressed in HEK293 cells by calcium assay; assay type: functional, cell-based
[29] = target: Metabotropic glutamate receptor 8 (Homo sapiens) (UniProt O00222); assay: Agonist activity at human mGlu8 receptor expressed in HEK293 cells by calcium assay; assay type: functional, cell-based
Sequence of Metabotropic glutamate receptor 8 (Homo sapiens) (O00222 whole entry): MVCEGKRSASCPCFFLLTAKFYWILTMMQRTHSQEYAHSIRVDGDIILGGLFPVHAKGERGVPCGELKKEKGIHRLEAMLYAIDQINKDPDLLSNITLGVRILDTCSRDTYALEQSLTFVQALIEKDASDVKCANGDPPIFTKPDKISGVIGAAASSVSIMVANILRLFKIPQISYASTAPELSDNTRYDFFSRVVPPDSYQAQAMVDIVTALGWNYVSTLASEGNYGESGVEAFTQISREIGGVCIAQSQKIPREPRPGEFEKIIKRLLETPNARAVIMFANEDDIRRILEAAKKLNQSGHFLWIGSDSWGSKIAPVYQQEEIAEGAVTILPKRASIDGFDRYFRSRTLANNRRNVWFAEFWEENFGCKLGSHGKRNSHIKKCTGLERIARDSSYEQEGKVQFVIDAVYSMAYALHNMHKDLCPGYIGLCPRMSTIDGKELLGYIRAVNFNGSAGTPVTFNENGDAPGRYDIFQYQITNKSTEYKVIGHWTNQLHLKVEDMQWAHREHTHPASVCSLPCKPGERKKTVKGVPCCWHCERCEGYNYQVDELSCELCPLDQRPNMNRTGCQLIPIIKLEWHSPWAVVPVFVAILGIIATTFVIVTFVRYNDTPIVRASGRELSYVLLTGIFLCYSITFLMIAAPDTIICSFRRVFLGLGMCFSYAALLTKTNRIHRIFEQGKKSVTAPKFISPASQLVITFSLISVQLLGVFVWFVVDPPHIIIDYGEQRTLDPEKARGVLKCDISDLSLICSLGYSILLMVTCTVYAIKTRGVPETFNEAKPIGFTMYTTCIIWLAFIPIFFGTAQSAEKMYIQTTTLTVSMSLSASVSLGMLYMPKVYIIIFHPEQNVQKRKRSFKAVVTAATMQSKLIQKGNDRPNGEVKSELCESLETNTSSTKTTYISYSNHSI

[30] = target: Metabotropic glutamate receptor 8 (Homo sapiens) (UniProt O00222); assay: Antagonist activity at human mGlu8 receptor expressed in HEK293 cells by calcium assay; assay type: functional, cell-based
[31] = target: T1, Metabotropic glutamate receptor 2; assay: Displacement of [3H]JNJ-46281222 from human mGlu2 receptor expressed in CHOK1 cell membranes assessed as dissociation rate constant after 1 hr in presence of glutamate by microbeta scintillation counting method
[32] = target: T1, Metabotropic glutamate receptor 2; assay: Displacement of [3H]JNJ-46281222 from human mGlu2 receptor expressed in CHOK1 cell membranes assessed as residence time after 1 hr in presence of glutamate by microbeta scintillation counting method

Structure (SMILES) | EC50 [1] | Ki [2] | Ki [3] | K [5] | inhibition [7] | inhibition [15] | inhibition [18] | K [31] | TIME [32] | also measured
O=C(Nc1ccc(-c2ccn3c(CC4CC4)nnc3c2C(F)(F)F)cc1)c1ccc(S(=O)(=O)F)cc1 | 158 nM | 61.7 nM | 6.17 nM | 3.2 ×10³ /M/s | Active | Active | Active | – | – | Ratio Ki [4]: 10; inhibition [6]: inactive; EC50 [8]: 178 nM; EC50 [9]: 1260 nM; Ratio EC50 [10]: 7; Activity [11]: Active; Activity [12]: Active; Ki [13]: 174 nM; pKi [14]: 6.45; inhibition [16]: Active; inhibition [17]: Active; inhibition [19]: inactive
O=C(Nc1cccc(-c2ccn3c(CC4CC4)nnc3c2C(F)(F)F)c1)c1ccc(S(=O)(=O)F)cc1 | 158 nM | 112 nM | 166 nM | 2.1 ×10⁴ /M/s | inactive | – | – | 0.00091 s⁻¹ | 0.3 h | Activity [20]: inactive; inhibition [21]: inactive; Activity [22]: inactive; Activity [23]: inactive; inhibition [24]: inactive; Activity [25]: inactive; Activity [26]: inactive; inhibition [27]: inactive; Activity [28]: inactive; Activity [29]: inactive; inhibition [30]: inactive
O=C(NCc1ccc(-c2ccn3c(CC4CC4)nnc3c2C(F)(F)F)cc1)c1ccc(S(=O)(=O)F)cc1 | 15.1 nM | 5.75 nM | 4.17 nM | 2.2 ×10⁵ /M/s | inactive | – | – | 0.00057 s⁻¹ | 0.483 h | –
FC(F)(F)c1c(CN2CCC(c3ccccc3)CC2)ccn2c(CC3CC3)nnc12 | – | – | – | – | – | inactive | inactive | – | – | –
